Results: ChEMBL document CHEMBL3865830, “Multifunctional diamine AGE/ALE inhibitors with potential therapeutical properties against Alzheimer's disease” (Eur J Med Chem, 2016)

Tested on: not listed separately
Assay: Metal chelating activity of compound assessed as compound-Cu2+ complex formation at 0.02 mM after 10 mins in presence of CuSO4.5H2O by complexometric indicator murexide based UV-Vis spectrophotometric analysis
Format: physicochemical
Conditions: 20 µM
Method in brief: (§1)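 Compound (0.02-2 mM) incubated with CuSO4 (120 µM) for 10 min at rt, in 10 mM hexamine/HCl with 10 mM KCl (pH 5.0), or in buffer/MeOH 75:25 for poorly soluble compounds. Murexide added, 1 min more. The A485/A520 ratio gives free Cu2+ from a CuSO4 calibration curve (0-125 µM). % chelation is taken by difference from the no-compound control; triplicates.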

Activity [%] | Compound
12.16 | Cl.Cl.NCC(N)CCCNC(=O)CCn1cccc(O)c1=O (stereo not given)
14.24 | Cl.Cl.NCC(N)CCCCNC(=O)c1cc(O)c(O)c(O)c1 (stereo not given)
5.39 | COc1cc(/C=C/C(=O)NCCCCC(N)CN)ccc1O.Cl.Cl (stereo not given)
3.3 | COc1cc(/C=C/C(=O)N2CCN(C(=O)CCC(N)CN)CC2)ccc1O.Cl.Cl (stereo not given)

Tested on: not listed separately
Assay: Reactive carbonyl species trapping activity of compound assessed as MGO adduct formation at 10 mM preincubated for 24 hrs with MGO measured after 0.25 hrs by LCMS analysis
Format: physicochemical
Conditions: 10000 µM

Activity [%] | Compound
97 | Cl.Cl.NCC(N)CCCNC(=O)CCn1cccc(O)c1=O (stereo not given)
90 | Cl.Cl.NCC(N)CCCCNC(=O)c1cc(O)c(O)c(O)c1 (stereo not given)
100 | COc1cc(/C=C/C(=O)NCCCCC(N)CN)ccc1O.Cl.Cl (stereo not given)

Tested on: not listed separately
Assay: Antioxidant activity assessed as inhibition of AAPH-induced peroxyl radical generation measured as trolox equivalent at 10 uM preincubated for 30 mins followed by AAPH addition measured evey 60 secs for 60 cycles by ORAC-FL assay
Format: functional
Conditions: in the assay text read “90 secs” for “60 secs”
Method in brief: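 Fluorescein (12 nM) preincubated with compound (1-20 µM) or Trolox standard (1-50 µM) in D-PBS, at least 30 min at 37 °C. Reaction started with AAPH (30 mM). Fluorescence (ex 485/em 520 nm) read every 90 s for 60 cycles. Net AUC is converted to Trolox equivalents via the Trolox calibration line. Values are reported at 10 µM, from at least three independent experiments in triplicate.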

Compound | Activity (umolequiv/umol)
Cl.Cl.NCC(N)CCCNC(=O)CCn1cccc(O)c1=O (stereo not given) | 1.03
Cl.Cl.NCC(N)CCCCNC(=O)c1cc(O)c(O)c(O)c1 (stereo not given) | 2.59
COc1cc(/C=C/C(=O)NCCCCC(N)CN)ccc1O.Cl.Cl (stereo not given) | 1.5
COc1cc(/C=C/C(=O)N2CCN(C(=O)CCC(N)CN)CC2)ccc1O.Cl.Cl (stereo not given) | 2.05

Tested on: not listed separately
Assay: Metal chelating activity of compound assessed as compound-Cu2+ complex formation at 0.05 mM after 10 mins in presence of CuSO4.5H2O by complexometric indicator murexide based UV-Vis spectrophotometric analysis
Format: physicochemical
Conditions: 50 µM
Method in brief: as §1

Activity [%] | Compound
24.84 | Cl.Cl.NCC(N)CCCNC(=O)CCn1cccc(O)c1=O (stereo not given)
31.34 | Cl.Cl.NCC(N)CCCCNC(=O)c1cc(O)c(O)c(O)c1 (stereo not given)
7.96 | COc1cc(/C=C/C(=O)NCCCCC(N)CN)ccc1O.Cl.Cl (stereo not given)
14.92 | COc1cc(/C=C/C(=O)N2CCN(C(=O)CCC(N)CN)CC2)ccc1O.Cl.Cl (stereo not given)

Tested on: not listed separately
Assay: Reactive carbonyl species trapping activity of compound assessed as MGO adduct formation at 10 mM preincubated for 24 hrs with MGO measured after 1 hr by LCMS analysis
Format: physicochemical
Conditions: 10000 µM

Activity [%] | Compound
98 | Cl.Cl.NCC(N)CCCNC(=O)CCn1cccc(O)c1=O (stereo not given)
93 | Cl.Cl.NCC(N)CCCCNC(=O)c1cc(O)c(O)c(O)c1 (stereo not given)
100 | COc1cc(/C=C/C(=O)NCCCCC(N)CN)ccc1O.Cl.Cl (stereo not given)

Organism: Rattus norvegicus
Assay: Cytotoxicity against rat […] PC12 cells assessed as reduction in cell viability at 10 to 100 uM after 24 hrs by WST8-based CCK8 assay
Format: toxicity
Conditions: pc-12, 24 h
Method in brief: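 PC12 Adh cells (rat pheochromocytoma-derived) grown in F-12K with 2.5% FBS, 15% horse serum and pen/strep at 37 °C, 5% CO2. Seeded at 5×10^3 cells/well; treated at 80% confluency with 10 or 100 µM for 24 h. 10% DMSO served as positive cytotoxicity control. CCK-8 added for 1 h at 37 °C, absorbance read at 450 nm. Viability given as % of untreated cells; at least three experiments in triplicate.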

Compound | Activity
Cl.Cl.NCC(N)CCCNC(=O)CCn1cccc(O)c1=O (stereo not given) | Non-Toxic
Cl.Cl.NCC(N)CCCCNC(=O)c1cc(O)c(O)c(O)c1 (stereo not given) | Non-Toxic
COc1cc(/C=C/C(=O)NCCCCC(N)CN)ccc1O.Cl.Cl (stereo not given) | Non-Toxic
COc1cc(/C=C/C(=O)N2CCN(C(=O)CCC(N)CN)CC2)ccc1O.Cl.Cl (stereo not given) | Non-Toxic

Tested on: not listed separately
Assay: Metal chelating activity of compound assessed as compound-Cu2+ complex formation at 0.1 mM after 10 mins in presence of CuSO4.5H2O by complexometric indicator murexide based UV-Vis spectrophotometric analysis
Format: physicochemical
Conditions: 100 µM
Method in brief: as §1

Activity [%] | Compound
40.8 | Cl.Cl.NCC(N)CCCNC(=O)CCn1cccc(O)c1=O (stereo not given)
61.98 | Cl.Cl.NCC(N)CCCCNC(=O)c1cc(O)c(O)c(O)c1 (stereo not given)
15.88 | COc1cc(/C=C/C(=O)NCCCCC(N)CN)ccc1O.Cl.Cl (stereo not given)
28.75 | COc1cc(/C=C/C(=O)N2CCN(C(=O)CCC(N)CN)CC2)ccc1O.Cl.Cl (stereo not given)

Tested on: not listed separately
Assay: Metal chelating activity of compound assessed as compound-Cu2+ complex formation at 2 mM after 10 mins in presence of CuSO4.5H2O by complexometric indicator murexide based UV-Vis spectrophotometric analysis
Format: physicochemical
Conditions: 2000 µM
Method in brief: as §1

Activity [%] | Compound
76.75 | Cl.Cl.NCC(N)CCCNC(=O)CCn1cccc(O)c1=O (stereo not given)
88.48 | Cl.Cl.NCC(N)CCCCNC(=O)c1cc(O)c(O)c(O)c1 (stereo not given)
59.06 | COc1cc(/C=C/C(=O)NCCCCC(N)CN)ccc1O.Cl.Cl (stereo not given)
81.81 | COc1cc(/C=C/C(=O)N2CCN(C(=O)CCC(N)CN)CC2)ccc1O.Cl.Cl (stereo not given)

Tested on: not listed separately
Assay: Reactive carbonyl species trapping activity of compound assessed as MDA adduct formation at 10 mM preincubated for 24 hrs with MDA measured after 5 hrs by LCMS analysis
Format: physicochemical
Conditions: 10000 µM

Activity [%] | Compound
75 | Cl.Cl.NCC(N)CCCNC(=O)CCn1cccc(O)c1=O (stereo not given)
87 | Cl.Cl.NCC(N)CCCCNC(=O)c1cc(O)c(O)c(O)c1 (stereo not given)
24 | COc1cc(/C=C/C(=O)NCCCCC(N)CN)ccc1O.Cl.Cl (stereo not given)

Tested on: not listed separately
Assay: Metal chelating activity of compound assessed as compound-Cu2+ complex formation at 1 mM after 10 mins in presence of CuSO4.5H2O by complexometric indicator murexide based UV-Vis spectrophotometric analysis
Format: physicochemical
Conditions: 1000 µM
Method in brief: as §1

Activity [%] | Compound
76.43 | Cl.Cl.NCC(N)CCCNC(=O)CCn1cccc(O)c1=O (stereo not given)
93.82 | Cl.Cl.NCC(N)CCCCNC(=O)c1cc(O)c(O)c(O)c1 (stereo not given)
52.15 | COc1cc(/C=C/C(=O)NCCCCC(N)CN)ccc1O.Cl.Cl (stereo not given)
71.51 | COc1cc(/C=C/C(=O)N2CCN(C(=O)CCC(N)CN)CC2)ccc1O.Cl.Cl (stereo not given)

Tested on: not listed separately
Assay: Metal chelating activity of compound assessed as compound-Cu2+ complex formation at 0.5 mM after 10 mins in presence of CuSO4.5H2O by complexometric indicator murexide based UV-Vis spectrophotometric analysis
Format: physicochemical
Conditions: 500 µM
Method in brief: as §1

Activity [%] | Compound
73.21 | Cl.Cl.NCC(N)CCCNC(=O)CCn1cccc(O)c1=O (stereo not given)
93.72 | Cl.Cl.NCC(N)CCCCNC(=O)c1cc(O)c(O)c(O)c1 (stereo not given)
42.89 | COc1cc(/C=C/C(=O)NCCCCC(N)CN)ccc1O.Cl.Cl (stereo not given)
61.66 | COc1cc(/C=C/C(=O)N2CCN(C(=O)CCC(N)CN)CC2)ccc1O.Cl.Cl (stereo not given)

Tested on: not listed separately
Assay: Reactive carbonyl species trapping activity of compound assessed as MDA adduct formation at 10 mM preincubated for 24 hrs with MDA measured after 1 hr by LCMS analysis
Format: physicochemical
Conditions: 10000 µM

Activity [%] | Compound
7 | Cl.Cl.NCC(N)CCCNC(=O)CCn1cccc(O)c1=O (stereo not given)
84 | Cl.Cl.NCC(N)CCCCNC(=O)c1cc(O)c(O)c(O)c1 (stereo not given)
17 | COc1cc(/C=C/C(=O)NCCCCC(N)CN)ccc1O.Cl.Cl (stereo not given)

Tested on: not listed separately
Assay: Reactive carbonyl species trapping activity of compound assessed as MDA adduct formation at 10 mM preincubated for 24 hrs with MDA measured after 0.25 hrs by LCMS analysis
Format: physicochemical
Conditions: 10000 µM

Activity [%] | Compound
0 | Cl.Cl.NCC(N)CCCNC(=O)CCn1cccc(O)c1=O (stereo not given)
17 | COc1cc(/C=C/C(=O)NCCCCC(N)CN)ccc1O.Cl.Cl (stereo not given)

Tested on: not listed separately
Assay: Reactive carbonyl species trapping activity of compound assessed as MGO adduct formation at 10 mM preincubated for 24 hrs with MGO measured after 5 hrs by LCMS analysis
Format: physicochemical
Conditions: 10000 µM

Activity [%] | Compound
99 | Cl.Cl.NCC(N)CCCNC(=O)CCn1cccc(O)c1=O (stereo not given)
89 | Cl.Cl.NCC(N)CCCCNC(=O)c1cc(O)c(O)c(O)c1 (stereo not given)
100 | COc1cc(/C=C/C(=O)NCCCCC(N)CN)ccc1O.Cl.Cl (stereo not given)

Tested on: not listed separately
Assay: Metal chelating activity of compound assessed as compound-Cu2+ complex formation at 0.08 mM after 10 mins in presence of CuSO4.5H2O by complexometric indicator murexide based UV-Vis spectrophotometric analysis
Format: physicochemical
Conditions: 80 µM
Method in brief: as §1

Activity [%] | Compound
35.49 | Cl.Cl.NCC(N)CCCNC(=O)CCn1cccc(O)c1=O (stereo not given)
50.28 | Cl.Cl.NCC(N)CCCCNC(=O)c1cc(O)c(O)c(O)c1 (stereo not given)
12.17 | COc1cc(/C=C/C(=O)NCCCCC(N)CN)ccc1O.Cl.Cl (stereo not given)
22.44 | COc1cc(/C=C/C(=O)N2CCN(C(=O)CCC(N)CN)CC2)ccc1O.Cl.Cl (stereo not given)

Tested on: not listed separately
Assay: Reactive carbonyl species trapping activity of compound assessed as MDA adduct formation at 10 mM preincubated for 24 hrs with MDA measured after 0.5 hrs by LCMS analysis
Format: physicochemical
Conditions: 10000 µM

Activity [%] | Compound
4 | Cl.Cl.NCC(N)CCCNC(=O)CCn1cccc(O)c1=O (stereo not given)
80 | Cl.Cl.NCC(N)CCCCNC(=O)c1cc(O)c(O)c(O)c1 (stereo not given)
17 | COc1cc(/C=C/C(=O)NCCCCC(N)CN)ccc1O.Cl.Cl (stereo not given)

Tested on: not listed separately
Assay: Reactive carbonyl species trapping activity of compound assessed as MDA adduct formation at 10 mM preincubated for 24 hrs with MDA measured after 24 hrs by LCMS analysis
Format: physicochemical
Conditions: 10000 µM

Activity [%] | Compound
86 | Cl.Cl.NCC(N)CCCNC(=O)CCn1cccc(O)c1=O (stereo not given)
81 | Cl.Cl.NCC(N)CCCCNC(=O)c1cc(O)c(O)c(O)c1 (stereo not given)
100 | COc1cc(/C=C/C(=O)NCCCCC(N)CN)ccc1O.Cl.Cl (stereo not given)

Tested on: not listed separately
Assay: Reactive carbonyl species trapping activity of compound assessed as MGO adduct formation at 10 mM preincubated for 24 hrs with MGO measured after 15 mins by LCMS analysis
Format: physicochemical
Conditions: 0.25 h, 10000 µM

Activity [%] | Compound
97 | Cl.Cl.NCC(N)CCCNC(=O)CCn1cccc(O)c1=O (stereo not given)
90 | Cl.Cl.NCC(N)CCCCNC(=O)c1cc(O)c(O)c(O)c1 (stereo not given)
100 | COc1cc(/C=C/C(=O)NCCCCC(N)CN)ccc1O.Cl.Cl (stereo not given)

Tested on: not listed separately
Assay: Reactive carbonyl species trapping activity of compound assessed as MGO adduct formation at 10 mM preincubated for 24 hrs with MGO measured after 24 hrs by LCMS analysis
Format: physicochemical
Conditions: 10000 µM

Activity [%] | Compound
98 | Cl.Cl.NCC(N)CCCNC(=O)CCn1cccc(O)c1=O (stereo not given)
95 | Cl.Cl.NCC(N)CCCCNC(=O)c1cc(O)c(O)c(O)c1 (stereo not given)
100 | COc1cc(/C=C/C(=O)NCCCCC(N)CN)ccc1O.Cl.Cl (stereo not given)

Tested on: not listed separately
Assay: Metal chelating activity of compound assessed as compound-Cu2+ complex formation at 200 uM after 10 mins in presence of CuSO4.5H2O by complexometric indicator murexide based UV-Vis spectrophotometric analysis
Format: physicochemical
Conditions: not given
Method in brief: as §1

Activity [%] | Compound
59.96 | Cl.Cl.NCC(N)CCCNC(=O)CCn1cccc(O)c1=O (stereo not given)
87.39 | Cl.Cl.NCC(N)CCCCNC(=O)c1cc(O)c(O)c(O)c1 (stereo not given)
45.61 | COc1cc(/C=C/C(=O)N2CCN(C(=O)CCC(N)CN)CC2)ccc1O.Cl.Cl (stereo not given)

Tested on: not listed separately
Assay: Reactive carbonyl species trapping activity of compound assessed as MGO adduct formation at 10 mM preincubated for 24 hrs with MGO measured after 0.5 hrs by LCMS analysis
Format: physicochemical
Conditions: 10000 µM

Activity [%] | Compound
100 | Cl.Cl.NCC(N)CCCNC(=O)CCn1cccc(O)c1=O (stereo not given)
100 | COc1cc(/C=C/C(=O)NCCCCC(N)CN)ccc1O.Cl.Cl (stereo not given)
